Data as given in publication PMC5065790 (Bioorganic & medicinal chemistry, 2016).

Assays:
[1] = test system: HIV-1 PrGag in immature virus particles; experiment: Virus crosslink analysis, immature HIV-1 particles; type: biochemical; details: 1 mM compound, 1 h at 25°C
HIV-1 MA protein = HIV-1 MA protein (Human immunodeficiency virus type 1 group M subtype B, UniProt P12493); experiment: HIV-1 MA crosslinking, dimer/monomer immunoblot; type: biochemical; details: 30 µM MA, 50 µM compound
Summary of the method: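 Purified HIV-1 MA at 30 µM in 25 mM sodium phosphate (pH 7.8) plus 50 mM NaCl, incubated 2 h at 25°C with or without 50 µM test compound. Dimer and monomer bands were then measured, and percentage MA crosslinking was derived from them.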

[2] = Peptide crosslinking analysis; type: biochemical; details: 0.1 mM peptide, 1 mM compound, 2 h 25°C, reducing SDS-PAGE
HIV-1 MA-RNA binding = HIV-1 MA-RNA binding (Human immunodeficiency virus type 1 group M subtype B, UniProt P12493); experiment: Fluorescence polarization; details: screen of 50,000 compounds
leukotriene synthesis = details: read-out: IC50 concentrations; ref [8]–[9]; cited from earlier work
[3] = target: soluble guanylate cyclase; details: read-out: IC50 concentrations; ref [8]–[9]; cited from earlier work
HIV-1 virus particles [4] = experiment: Inactivation of luciferase-transducing HIV-1; type: cell-based; details: 1 mM, virus treated 1 h at 37°C, HEK293T cells, 48 h
HIV-1 = details: ref [21]–[3]; cited from earlier work
HIV-1 virus particles [5] = experiment: Inactivation of GFP-transducing HIV-1; type: cell-based; details: 1 mM, virus treated 1 h at 37°C, HEK293T cells, 48 h

## COC1=C(Br)C(=O)c2ncccc2C1=O [Compound 102729, 7-bromo-6-methoxy-5,8-quinolinedione]
[1]
  HIV-1 PrGag dimer band: to lower extents
HIV-1 MA protein
  MA dimer formation (in words): significant levels of dimer formation

## O=C1C=CC(=O)N1CCN1C(=O)C=CC1=O [BMOE, bis-maleimidoethane]
[2]
  peptide dimer formation: yielded dimers

## O=C1C=CC(=O)c2cnccc21 [Compound 76882, 5,8-isoquinolinedione]
HIV-1 MA protein
  MA dimer formation (in words): efficiently formed dimers

## O=C1C(Cl)=C(Cl)C(=O)c2ccccc21 [Compound 537, 2,3-dichloronaphthoquinone]
[2]
  peptide dimer formation: yielded dimers
[1]
  HIV-1 PrGag dimer band: showed the HIV-1 PrGag dimer band
HIV-1 MA protein
  MA dimer formation (in words): efficiently formed dimers

## O=C1C(Cl)=C(Cl)C(=O)c2ncccc21 [Compound 81047, 6,7-dichloro-5,8-quinolinedione]
HIV-1 MA-RNA binding
  inhibition of MA-RNA binding in library screen (in words): potently inhibited MA-RNA binding
HIV-1 MA protein
  MA dimer formation (in words): efficiently formed dimers

## COC1=C(Cl)C(=O)c2ncccc2C1=O [Compound 81048, 7-chloro-6-methoxy-5,8-quinolinedione]
HIV-1 MA protein
  MA dimer formation (in words): significant levels of dimer formation

## O=C1C(Nc2ccccc2)=CC(=O)c2ncccc21 [LY83583, 6-anilino-5,8-quinolinequinone]
Leukotriene synthesis
  IC50: 1000 to 2000 nM
[3]
  IC50: 1000 to 2000 nM

## c1ccc(SSc2ccccn2)nc1 [Aldrithiol-2, 2,2'-dipyridyldisulfide]
HIV-1 virus particles [4]
  virus infectivity level after treatment (luciferase, in words): nearly mock-infection levels
HIV-1
  concentrations that inactivate HIV-1: 300 to 1000 µM
HIV-1 virus particles [5]
  virus infection levels (GFP-positive cells, in words): dramatically reduced virus infection levels

## O=C1C=CC(=O)N1CCCCCCN1C(=O)C=CC1=O [BMH, 1,6-bis-maleimidohexane, reference compound]
[2]
  peptide dimer formation: yielded dimers
[1]
  HIV-1 PrGag dimer band: a dimer band was observed
